Values belong to the molecule of their own block, whether it stands above or below them. Activity calls are given as the source filed them. The calls are words filed in the database; no cut-off is given here.
Columns and labels:
Rattus norvegicus [1] = assay: Oral dose necessary to produce an excretion of 2 mequiv of Na+/kg in the rat urine in the 4-h period after peroral administration; Inactive; type: ADME, organism-based; conditions: in vivo
Outline: (§1)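 Rats dosed orally. Urinary Na⁺ was measured over the 4 h after dosing. ED₂ is the oral dose (mg/kg) giving excretion of 2 mequiv Na⁺/kg in that period.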

[2] = Dose required for 50% inhibition of chloride transport in frog cornea was evaluated; type: functional
Canis familiaris [3] = assay: Oral dose in mg/kg necessary to produce an excretion of 5 mequiv of Na+/kg in the dog urine during 6-h period after dosing; conditions: in vivo
Rattus norvegicus [4] = assay: Oral dose necessary to produce an excretion of 2 mequiv of Na+/kg in the rat urine in the 4-h period after peroral administration; type: ADME, organism-based; conditions: in vivo; outline: as §1
Canis familiaris [5] = organism: Canis familiaris; assay: Relative amount of acid ([4-(3-Aminomethyl-4-hydroxy-benzoyl)-2,3-dichloro-phenoxy]-acetic acid;) appearing in dog plasma was reported; type: functional, Canis lupus familiaris
frog = assay: Dose required for 50% inhibition of chloride transport in frog cornea was evaluated; No inhibition; type: functional, tissue-based
Rattus norvegicus [6] = assay: Oral dose necessary to produce an excretion of 2 mequiv of Na+/kg in the rat urine in the 4-h period after peroral administration; inactive; type: ADME, organism-based; conditions: in vivo; outline: as §1

Structure (SMILES): Cl.NCc1cc(C(=O)c2ccc(OCC(=O)O)c(Cl)c2Cl)ccc1O
- ED2 (Rattus norvegicus [1]): Not Active
- IC50 [2]: 8.4 µM
- ED5 (Canis familiaris [3]): 0.71 mg/kg

Structure (SMILES): CCOC(=O)CSc1ccc(Oc2ccc(O)c(CN)c2)c(Cl)c1Cl.Cl
- ED2 (Rattus norvegicus [4]): 1.22 mg/kg

Structure (SMILES): CCOC(=O)Cc1ccc(Oc2ccc(O)c(CN)c2)c(Cl)c1Cl.Cl
- ED2 (Rattus norvegicus [4]): 21.5 mg/kg

Structure (SMILES): COc1ccc(C(=O)c2ccc(O)c(CN)c2)c(Cl)c1Cl.Cl
- ED2 (Rattus norvegicus [1]): Not Active

Structure (SMILES): CCOC(=O)CCCOc1ccc(Oc2ccc(O)c(CN)c2)c(Cl)c1Cl.Cl
- ED2 (Rattus norvegicus [4]): 13.5 mg/kg

Structure (SMILES): Cl.N#CCOc1ccc(C(=O)c2ccc(O)c(CN)c2)c(Cl)c1Cl
- ED2 (Rattus norvegicus [1]): Not Active

Structure (SMILES): Cl.NCc1cc(C(=O)c2ccc(OCCO)c(Cl)c2Cl)ccc1O
- ED2 (Rattus norvegicus [4]): 1 mg/kg
- Relative amount (Canis familiaris [5]): 13%
- Inhibition (frog): inactive
- ED5 (Canis familiaris [3]): 5.5 mg/kg

Structure (SMILES): CCOC(=O)c1ccc(Oc2ccc(O)c(CN)c2)c(Cl)c1Cl.Cl
- ED2 (Rattus norvegicus [1]): Not Active

Structure (SMILES): CCOC(=O)CCc1ccc(Oc2ccc(O)c(CN)c2)c(Cl)c1Cl.Cl
- ED2 (Rattus norvegicus [4]): 10.7 mg/kg

Structure (SMILES): CCOC(=O)COc1ccc(Oc2ccc(O)c(CN)c2)c(Cl)c1Cl.Cl
- ED2 (Rattus norvegicus [4]): 0.8 mg/kg

Structure (SMILES): Cl.NCCOc1ccc(C(=O)c2ccc(O)c(CN)c2)c(Cl)c1Cl
- ED2 (Rattus norvegicus [4]): 16.2 mg/kg
- Relative amount (Canis familiaris [5]): 25%
- Inhibition (frog): inactive
- ED5 (Canis familiaris [3]): 8 mg/kg

More lines, main results first:

- ED2 (Rattus norvegicus [4]): 0.11 mg/kg
Structure (SMILES): CCOC(=O)C1Cc2cc(C(=O)c3ccc(O)c(CN)c3)c(Cl)c(Cl)c2O1 (stereo unspecified)

- ED2 (Rattus norvegicus [4]): 19.5 mg/kg
Structure (SMILES): CCOC(=O)C(C)Oc1ccc(C(=O)c2ccc(O)c(CN)c2)c(Cl)c1Cl.Cl (stereo unspecified)

- ED2 (Rattus norvegicus [4]): 2.5 mg/kg
- IC50 [2]: 14.6 µM
- ED5 (Canis familiaris [3]): 1 mg/kg
Structure (SMILES): CCOC(=O)COc1ccc(C(=O)c2ccc(O)c(CN)c2)c(Cl)c1Cl.Cl
- Relative amount (Canis familiaris [5]): 100%

- ED2 (Rattus norvegicus [4]): 28.5 mg/kg
Structure (SMILES): CC(=O)COc1ccc(C(=O)c2ccc(O)c(CN)c2)c(Cl)c1Cl.Cl

- ED2 (Rattus norvegicus [4]): 17 mg/kg
- IC50 [2]: 16.5 µM
- ED5 (Canis familiaris [3]): 0.7 mg/kg
Structure (SMILES): Cl.NCc1cc(C(=O)c2ccc(OCC(N)=O)c(Cl)c2Cl)ccc1O
- Relative amount (Canis familiaris [5]): 67%

- ED2 (Rattus norvegicus [6]): Not Active
Structure (SMILES): CCOC(=O)C(C)(C)Oc1ccc(C(=O)c2ccc(O)c(CN)c2)c(Cl)c1Cl.Cl
